Source: ChEMBL document CHEMBL3864147, “Antioxidant and anti-inflammatory neolignans from the seeds of hawthorn” (Bioorg Med Chem Lett, 2016)

Columns and labels:
[1] = Antiinflammatory activity in mouse RAW264.7 cells assessed as inhibition of LPS-induced nitric oxide production at 10 uM after 24 hrs by Griess assay relative to control; assay type: functional; settings: RAW264.7, 24 h
How it was run: (§1)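 RAW264.7 cells (5 × 10^5/mL) pre-treated with samples at 100, 50, 10 or 1 µM, then LPS (100 ng/mL) for 24 h. Nitrite in medium measured by mixing with equal volume Griess reagent (1% sulfanilamide in 5% H3PO4, 0.1% N-naphthyl-ethylenediamine), 10 min at 37 °C, absorbance 540 nm; quantified against NaNO2 standard curve; minocycline as positive control.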

[2] = Antiinflammatory activity in mouse RAW264.7 cells assessed as inhibition of LPS-induced nitric oxide production after 24 hrs by Griess assay; assay type: functional, cell-based; settings: RAW264.7, 24 h; how it was run: as §1
[3] = Antiinflammatory activity in mouse RAW264.7 cells assessed as inhibition of LPS-induced TNFalpha production at 100 uM after 24 hrs by ELISA relative to control; assay type: functional; settings: RAW264.7, 24 h
How it was run: (§2)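 RAW264.7 cells plated at 5 × 10^5/mL, pre-treated with samples at 100, 50, 10 or 1 µM, then stimulated with LPS (100 ng/mL) for 24 h. TNF-α in the medium measured by ELISA kit per manufacturer's instructions and quantified from a standard curve; silybin as positive control.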

[4] = Antiinflammatory activity in mouse RAW264.7 cells assessed as inhibition of LPS-induced nitric oxide production at 100 uM after 24 hrs by Griess assay relative to control; assay type: functional; settings: RAW264.7, 24 h; how it was run: as §1
[5] = Antioxidant activity assessed as ferric ion reducing activity by measuring Fe2+ levels using fe3+-TPTZ at 3000 ug/ml after 30 mins by FRAP assay; assay type: functional
How it was run: (§3)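 FRAP reagent: 300 mM acetate buffer pH 3.6, 10 mM TPTZ in 40 mM HCl, 20 mM FeCl3. Sample (3000, 1500, 750, 375 µg/mL solutions) mixed with reagent, 30 min at 37 °C, absorbance 593 nm. Values expressed as µM Fe2+ from FeSO4 calibration curve (5–450 µM).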

[6] = Antioxidant activity assessed as ferric ion reducing activity by measuring Fe2+ levels using fe3+-TPTZ at 375 ug/ml after 30 mins by FRAP assay; assay type: functional; how it was run: as §3
[7] = Antioxidant activity assessed as ferric ion reducing activity by measuring Fe2+ levels using fe3+-TPTZ at 750 ug/ml after 30 mins by FRAP assay; assay type: functional; how it was run: as §3
[8] = Antiinflammatory activity in mouse RAW264.7 cells assessed as inhibition of LPS-induced nitric oxide production at 1 uM after 24 hrs by Griess assay relative to control; assay type: functional; settings: RAW264.7, 24 h; how it was run: as §1
[9] = Antiinflammatory activity in mouse RAW264.7 cells assessed as inhibition of LPS-induced TNFalpha production at 10 uM after 24 hrs by ELISA relative to control; assay type: functional; settings: RAW264.7, 24 h; how it was run: as §2
[10] = Antiinflammatory activity in mouse RAW264.7 cells assessed as inhibition of LPS-induced TNFalpha production after 24 hrs by ELISA; assay type: functional, cell-based; settings: RAW264.7, 24 h; how it was run: as §2
[11] = Antioxidant activity assessed as DPPH radical scavenging activity incubated in dark for 30 mins; assay type: functional
How it was run: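 Samples (0.4 mM stock, 5–40 µL series) and DPPH (2 mM stock, 20 µL) in ethanol, made to 200 µL with ethanol; incubated 30 min in dark at 37 °C; absorbance at 517 nm. Ethanol replaced sample as blank.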

Mus musculus = species on record: Mus musculus; test: Cytotoxicity against mouse RAW264.7 cells assessed as effect on cell viability at 100 uM preincubated for 1 hr followed by LPS stimulation measured after 24 hrs by MTT assay; assay type: toxicity, cell-based; settings: raw264.7, 24 h
How it was run: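 RAW264.7 cells in DMEM with 10% FBS and penicillin/streptomycin at 37 °C, 5% CO2, seeded 5 × 10^5 cells/well; treated with samples (100 µM) 1 h, then LPS (100 ng/mL) 24 h. MTT (0.25 mg/mL) added for 4 h; formazan read at 540 nm; untreated cells as control.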

[12] = Antiinflammatory activity in mouse RAW264.7 cells assessed as inhibition of LPS-induced nitric oxide production at 50 uM after 24 hrs by Griess assay relative to control; assay type: functional; settings: RAW264.7, 24 h; how it was run: as §1
[13] = Antiinflammatory activity in mouse RAW264.7 cells assessed as inhibition of LPS-induced TNFalpha production at 1 uM after 24 hrs by ELISA relative to control; assay type: functional; settings: RAW264.7, 24 h; how it was run: as §2
[14] = Antioxidant activity assessed as ferric ion reducing activity by measuring Fe2+ levels using fe3+-TPTZ at 1500 ug/ml after 30 mins by FRAP assay; assay type: functional; how it was run: as §3
[15] = Antiinflammatory activity in mouse RAW264.7 cells assessed as inhibition of LPS-induced TNFalpha production at 50 uM after 24 hrs by ELISA relative to control; assay type: functional; settings: RAW264.7, 24 h; how it was run: as §2
[16] = Antioxidant activity assessed as ABTS radical scavenging activity after 30 mins; assay type: functional
How it was run: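 ABTS radical generated by 7 mM ABTS plus 2.4 mM potassium persulfate, 12 h dark at room temperature, diluted in ethanol to OD 0.700 at 734 nm. Samples at several concentrations mixed with ABTS+ solution, 30 min at 37 °C, read at 734 nm; ethanol blank; percent scavenging calculated relative to blank.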

SMILES	inhibition at 10 µM [1]	IC50 [2]	inhibition at 100 µM [3]	inhibition at 100 µM [4]	Activity [5]	Activity [6]	Activity [7]	inhibition at 1 µM [8]	inhibition at 10 µM [9]	IC50 [10]	IC50 [11]	Activity (Mus musculus)	inhibition at 50 µM [12]	inhibition at 1 µM [13]	Activity [14]	inhibition at 50 µM [15]	IC50 [16]
COc1cc([C@@H](O)[C@H](CO)Oc2c(OC)cc([C@@H](O)[C@H](O)CO)cc2OC)ccc1O	1.3%	> 100 µM	47%	3.4%	119 µmol/L	35.9 µmol/L	58.1 µmol/L	0.6%	13.7%	> 100 µM	114 µM	Non-Toxic	2.7%	5.1%	84.6 µmol/L	28.2%	10.7 µM
COc1cc([C@@H](O)[C@@H](CO)Oc2c(OC)cc([C@@H](O)[C@H](O)CO)cc2OC)ccc1O	-1.8%	> 100 µM	45.8%	2.7%	127 µmol/L	37.1 µmol/L	60 µmol/L	-3.1%	14.1%	> 100 µM	138 µM	Non-Toxic	1.1%	2.3%	89.1 µmol/L	23.2%	11.8 µM
CN(C)c1ccc(O)c2c1C[C@H]1C[C@H]3[C@H](N(C)C)C(O)=C(C(N)=O)C(=O)[C@@]3(O)C(O)=C1C2=O [MINOCYCLINE]	22.7%	55.1 µM		59.7%				15.6%					51.8%				
Cc1c(C)c2c(c(C)c1O)CCC(C)(C(=O)O)O2 (stereo unspecified) [TROLOX]					172 µmol/L	51.7 µmol/L	96.9 µmol/L				30.2 µM				185 µmol/L		18.2 µM
COc1cc([C@@H](O)[C@@H](CO)Oc2ccc([C@@H](OC)[C@H](O)CO)cc2OC)ccc1O	-2.2%	> 100 µM	69.3%	8.2%	102 µmol/L	32.5 µmol/L	54.1 µmol/L	0.3%	24.5%	47.9 µM	114 µM	Non-Toxic	3.8%	4.5%	78.3 µmol/L	42.4%	12.9 µM
COc1cc([C@H](O)[C@@H](CO)Oc2ccc([C@@H](O)[C@@H](CO)c3ccc(O)c(OC)c3)cc2OC)ccc1O	14.3%	50.5 µM	32.1%	68.9%	132 µmol/L	29.1 µmol/L	42.2 µmol/L	2.6%	4.1%	> 100 µM	68.6 µM	Non-Toxic	49.2%	2.2%	89.9 µmol/L	15.1%	4.4 µM
COc1cc([C@@H](O)[C@@H](CO)Oc2ccc([C@@H](O)[C@H](O)CO)cc2OC)ccc1O	-2.9%	> 100 µM	52.5%	4.4%	66.3 µmol/L	12 µmol/L	18.5 µmol/L	-1.2%	21.2%	94.2 µM	89 µM	Non-Toxic	2.6%	2.4%	26 µmol/L	30.8%	10.7 µM
CCO[C@H](c1ccc(O[C@@H](CO)[C@@H](OC)c2ccc(O)c(OC)c2)c(OC)c1)[C@H](CO)c1ccc(O)c(OC)c1	16.1%	80.5 µM	22.5%	56.2%	129 µmol/L	34.5 µmol/L	66.3 µmol/L	2.5%	2.1%	> 100 µM	81.6 µM	Non-Toxic	37.2%	0.2%	99.2 µmol/L	13.2%	6.3 µM
CCO[C@H](c1ccc(O[C@@H](CO)[C@@H](O)c2ccc(O)c(OC)c2)c(OC)c1)[C@@H](CO)c1ccc(O)c(OC)c1	18.2%	66.4 µM	29.2%	62.6%	134 µmol/L	38.6 µmol/L	62.7 µmol/L	4.7%	3.1%	> 100 µM	79.6 µM	Non-Toxic	40.2%	-2.2%	96.8 µmol/L	11.4%	7.1 µM
COc1cc([C@H](OC)[C@@H](CO)Oc2ccc([C@@H](O)[C@H](O)CO)cc2OC)ccc1O	-0.5%	> 100 µM	57.7%	7%	105 µmol/L	29.9 µmol/L	50.5 µmol/L	-1.3%	18.9%	76.1 µM	109 µM	Non-Toxic	3.2%	3.1%	74.1 µmol/L	37.2%	10.8 µM
COc1cc([C@@H](CO)[C@H](OC)c2ccc(O[C@H](CO)[C@@H](O)c3ccc(O)c(OC)c3)c(OC)c2)ccc1O	22.1%	62.9 µM	17.1%	61.2%	128 µmol/L	45.8 µmol/L	73 µmol/L	5.7%	2.9%	> 100 µM	67.2 µM	Non-Toxic	42.1%	-1.2%	106 µmol/L	9.3%	7.8 µM
CCO[C@H](c1ccc(O[C@@H](CO)[C@@H](O)c2ccc(O)c(OC)c2)c(OC)c1)[C@H](CO)c1ccc(O)c(OC)c1	15.5%	76.3 µM	27.7%	55.1%	135 µmol/L	33.5 µmol/L	65.1 µmol/L	3.7%	-1.9%	> 100 µM	56.8 µM	Non-Toxic	44.1%	0.4%	108 µmol/L	14.2%	7.9 µM
COc1cc(C2Oc3cc([C@H]4Oc5cc(O)cc(O)c5C(=O)[C@@H]4O)ccc3OC2CO)ccc1O (stereo partly specified) [SILIBININ]			53.8%						27%	69.2 µM				10.3%		47%	
